Experimental data as given in ChEMBL document CHEMBL3085725, “Design, synthesis and molecular modelling studies of novel 3-acetamido-4-methyl benzoic acid derivatives as inhibitors of protein tyrosine phosphatase 1B” (Eur J Med Chem, 2013).

Assays:
[1] = biological target: T1, Tyrosine-protein phosphatase non-receptor type 1 (Homo sapiens) (UniProt P18031); experiment: Inhibition of recombinant human PTP1B at 10 uM by malachite green assay relative to control
T1 sequence (whole entry): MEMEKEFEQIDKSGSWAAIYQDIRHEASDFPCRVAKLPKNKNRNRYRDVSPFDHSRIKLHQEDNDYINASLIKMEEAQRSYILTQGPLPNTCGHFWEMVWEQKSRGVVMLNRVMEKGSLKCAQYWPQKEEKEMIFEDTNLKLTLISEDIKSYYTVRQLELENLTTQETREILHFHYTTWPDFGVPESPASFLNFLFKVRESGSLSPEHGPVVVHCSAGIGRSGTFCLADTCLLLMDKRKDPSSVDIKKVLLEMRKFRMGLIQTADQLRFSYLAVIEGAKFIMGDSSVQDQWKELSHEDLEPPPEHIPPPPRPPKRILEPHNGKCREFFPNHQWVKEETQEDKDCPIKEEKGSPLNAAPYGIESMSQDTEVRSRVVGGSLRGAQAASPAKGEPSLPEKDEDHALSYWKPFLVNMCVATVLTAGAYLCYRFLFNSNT
How it was run: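 Human recombinant PTP1B incubated with test compound at 10 µM; DMSO as control. Colorimetric, non-radioactive assay detecting free phosphate released, read with Biomol red phosphate reagent (malachite green basis). Percent inhibition is calculated against control activity without inhibitor, taken as 100%, from three independent sets of experiments.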

[2] = biological target: T2, Tyrosine-protein phosphatase non-receptor type 1 (Homo sapiens, UniProt P18031); experiment: Inhibition of recombinant human PTP1B by malachite green assay
T2 sequence (P18031 whole entry): T1 sequence (whole entry)
How it was run: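 Human recombinant PTP1B; compounds giving around 50% inhibition at 10 µM are retested at six concentrations. Free phosphate released is detected colorimetrically with Biomol red (malachite green).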

[3] = organism: Danio rerio; experiment: Toxicity in zebra fish embryo assessed as death at 10 uM after 24 to 72 hrs by visible light microscopy; assay type: organism-based; details: zebrafish, in vivo
How it was run: (§1)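 Wild-type Indian zebrafish strain kept at 28 °C, 14:10 h light/dark. Embryos from natural mating raised 24 h in E3 medium, dechorionated at 24 hpf with 500 µg/ml Pronase K for 10 min. Six embryos per well exposed to compound at 10 µM final in 0.1% DMSO for 24, 48 and 72 h. Controls received 0.1% DMSO. Embryos scored under visible light microscopy at intervals.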

[4] = tested on: Danio rerio; experiment: Toxicity in zebra fish embryo assessed as oedema at 10 uM after 24 to 72 hrs by visible light microscopy; assay type: organism-based; details: zebrafish, in vivo; how it was run: as §1
[5] = organism: Danio rerio; experiment: Toxicity in zebra fish embryo assessed as deformation at 10 uM after 24 to 72 hrs by visible light microscopy; assay type: organism-based; details: zebrafish, in vivo; how it was run: as §1
[6] = organism: Danio rerio; experiment: Toxicity in zebra fish embryo assessed as developmental delay at 10 uM after 24 to 72 hrs by visible light microscopy; assay type: organism-based; details: zebrafish, in vivo; how it was run: as §1

Compound | inhibition [1] [%] | IC50 [2] [µM] | other results
Cc1ccc(-c2nnc(SCC(=O)Nc3cc(C(=O)O)ccc3C)o2)cc1 | 51.5 | 8.9 | –
Cc1ccc(C(=O)O)cc1NC(=O)CSc1nnc(-c2cccc(Cl)c2Cl)o1 | 29.9 | – | –
COc1cc(-c2nnc(SCC(=O)Nc3cc(C(=O)O)ccc3C)o2)cc(OC)c1OC | 50.7 | 9.7 | –
Cc1ccc(C(=O)O)cc1NC(=O)CSc1nnc(-c2ccccc2Cl)o1 | 27.5 | – | –
COc1ccc2[nH]c(SCC(=O)Nc3cc(C(=O)O)ccc3C)nc2c1 | 57.5 | 8.2 | Activity [3]: Non-toxic; Activity [4]: Non-toxic; Activity [5]: Non-toxic; Activity [6]: Non-toxic
Cc1ccc(C(=O)O)cc1NC(=O)CSc1nnc(-c2ccc(Cl)cc2Cl)o1 | 43.3 | – | –
Cc1ccc(C(=O)O)cc1NC(=O)CSc1nnc(-c2ccc(O)cc2)o1 | 47 | 10.3 | –

Second part, led by results:

inhibition [1] [%] | IC50 [2] [µM] | Compound | other results
57.5 | 8.5 | Cc1ccc(C(=O)O)cc1NC(=O)CSc1nc2ccccc2s1 | –
26.9 | – | Cc1ccc(C(=O)O)cc1NC(=O)CSc1nc2cc([N+](=O)[O-])ccc2[nH]1 | –
32.8 | – | Cc1ccc(C(=O)O)cc1NC(=O)CSc1nc2ccccc2o1 | –
47.8 | 15.2 | Cc1ccc(C(=O)O)cc1NC(=O)CSc1nc2ccccc2[nH]1 | –
38.8 | – | Cc1ccc(C(=O)O)cc1NC(=O)CSc1nnc(-c2ccccc2O)o1 | –
